Screening data as filed in PubChem.
Hits are enriched below; roughly 2.7% of the tested compounds scored in any of these assays.
PAD4 inh: PAD4 (human) enzyme inhibition; Q9UM07; recombinant PAD4, RCA probe fluorescence polarization; inhibition, % at 6.36 µM; 0.41% of 330,000 active;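 active means percent inhibition above a cutoff equal to the mean of all tested compounds plus 3 SD, cut at about 15% in these data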
Target sequence (Q9UM07 whole entry, looked up): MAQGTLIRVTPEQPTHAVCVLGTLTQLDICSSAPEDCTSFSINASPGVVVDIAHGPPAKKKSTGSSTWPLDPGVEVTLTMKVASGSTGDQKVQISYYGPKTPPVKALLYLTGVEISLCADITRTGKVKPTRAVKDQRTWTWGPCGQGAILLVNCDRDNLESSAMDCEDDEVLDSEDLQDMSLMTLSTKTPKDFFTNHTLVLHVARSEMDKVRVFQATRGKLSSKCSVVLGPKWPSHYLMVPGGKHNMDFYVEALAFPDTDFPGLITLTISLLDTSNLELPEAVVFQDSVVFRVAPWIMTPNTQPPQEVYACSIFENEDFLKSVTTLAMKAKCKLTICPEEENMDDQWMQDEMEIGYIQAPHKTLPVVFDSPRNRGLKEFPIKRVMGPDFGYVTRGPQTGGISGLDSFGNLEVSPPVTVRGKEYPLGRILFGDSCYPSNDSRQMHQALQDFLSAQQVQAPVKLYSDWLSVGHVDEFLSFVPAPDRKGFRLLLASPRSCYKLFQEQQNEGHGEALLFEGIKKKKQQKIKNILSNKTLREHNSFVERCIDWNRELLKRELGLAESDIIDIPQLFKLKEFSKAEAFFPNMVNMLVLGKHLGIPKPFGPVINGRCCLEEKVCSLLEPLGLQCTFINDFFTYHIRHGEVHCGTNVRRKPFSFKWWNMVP
GSTO1 inh: blocks human GSTO1 in RBBP9 counter-screen; inhibition, % at 5.96 µM; P78417; recombinant GSTO1, activity-based probe fluorescence polarization; 1.1% of 300,000 active;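 active means inhibition above the campaign mean inhibition plus 3 SD, cut at about 35% in these data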
SIAE inh: blocks human sialic acid acetylesterase. Q9HAT2. SIAE FP-Rh probe binding, fluorescence polarization. inhibition, % at 9.66 µM. 0.69% of 370,000 active. AID 1053197;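 active means inhibition above a cutoff: mean of compounds within the control limits plus 3 SD of those, cut at about 17% in these data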
PRMT1 FP inh: blocks human protein arginine methyltransferase 1; recombinant PRMT1, activity-based probe fluorescence polarization; inhibition, % at 2.79 µM; 1.3% of 370,000 active;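 active means inhibition above about 21% made by adding two undisclosed values, limit read from the data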
RBBP9 inh: blocks human serine hydrolase RBBP9; O75884; recombinant RBBP9, FP-Rh probe fluorescence polarization; inhibition, % at 7.94 µM; 0.2% of 220,000 active; AID 1515;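 active means inhibition above the campaign mean of all tested compounds plus 3 SD, cut at about 14% in these data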
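system = RBBP9 protein | input = RBBP9 at 2.5 µM in dispensed solution, before mixing | measured by = fluorescence polarization (mP), excitation 525 nm, emission 598 nm | incubation = enzyme-compound preincubation 30 min, then probe labeling 45 min, 25 °C | buffer or medium = Tris-NaCl-Pluronic buffer, pH 8.0 | compound = single dose 7.94 µM | also added = FP-Rh probe, 375 nM dispensing solution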
SIAE inh conf: human SIAE inhibition, confirmation; shares compounds with SIAE inh; SIAE FP-Rh activity-based probe, fluorescence polarization; inhibition, % at 9.66 µM; 13% of 2,300 active;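 active means mean inhibition of the replicates above the hit cutoff set in the primary screen, cut at about 17% in these data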;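 further: inhibitors lower polarization as more probe stays unbound to SIAE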
A number is an active result.

`Cc1[nH]c2ccccc2c1/C=N/NC(=O)C1CC1(c1ccccc1)c1ccccc1` (stereo not drawn) gave PAD4 inh inactive, GSTO1 inh inactive, SIAE inh 27.0, PRMT1 FP inh inactive, RBBP9 inh inactive and SIAE inh conf inactive.
`CC(C)(C)c1ccc(C(=O)N2CCC(C(=O)NCc3ccco3)CC2)cc1` gave PAD4 inh inactive, GSTO1 inh inactive, SIAE inh 17.1, PRMT1 FP inh inactive, RBBP9 inh inactive and SIAE inh conf inactive.
COc1cccc(NC(=O)NNS(=O)(=O)c2ccc(OC)cc2OC)c1 was read as SIAE inh inactive and PRMT1 FP inh inactive.
`O=C(Nc1ccc(F)cc1)C1C2CCC3C(CCC21)C3(Cl)Cl` (stereo not drawn) gave PAD4 inh inactive, GSTO1 inh inactive, SIAE inh inactive, PRMT1 FP inh inactive and RBBP9 inh inactive.
For Nc1ccc2nc(-c3ccc(Cl)cc3)[nH]c2c1 the results were PAD4 inh inactive, GSTO1 inh inactive, SIAE inh 54, PRMT1 FP inh inactive and SIAE inh conf inactive.
For COc1ccc(OC)c2[nH]c(C(=O)N/N=C/c3ccccc3O)cc12 the results were PAD4 inh inactive, GSTO1 inh inactive, SIAE inh 34.8, PRMT1 FP inh inactive and SIAE inh conf inactive.
For Nc1ccc(-c2nc3ccc(N)cc3[nH]2)cc1 the results were PAD4 inh inactive, GSTO1 inh inactive, SIAE inh 25, PRMT1 FP inh inactive, RBBP9 inh inactive and SIAE inh conf inactive.
Screening CC1(C)CC(NC(=O)C(=O)NCCc2ccccc2)CC(C)(C)N1 returned PAD4 inh inactive, GSTO1 inh inactive, SIAE inh inactive, PRMT1 FP inh inactive and RBBP9 inh inactive.
Cc1nnc(SCC(=O)N(CC(C)C)c2c(N)n(CC(C)C)c(=O)[nH]c2=O)n1-c1ccccc1 was read as PAD4 inh inactive, GSTO1 inh inactive, SIAE inh inactive, PRMT1 FP inh inactive and RBBP9 inh inactive.
`CC(=O)c1coc2c1cc(O)c1ccccc12` gave PAD4 inh inactive, GSTO1 inh inactive, SIAE inh inactive, PRMT1 FP inh inactive and RBBP9 inh inactive.
`COc1ccc(-c2ccc3c(n2)CCCN3S(=O)(=O)c2ccc(OC)cc2)cc1` gave SIAE inh inactive and PRMT1 FP inh inactive.
Screening COc1cc(NC(=S)NCCc2c[nH]c3ccccc23)c(OC)cc1Cl returned PAD4 inh inactive, GSTO1 inh inactive, SIAE inh 20.4, PRMT1 FP inh inactive, RBBP9 inh inactive and SIAE inh conf inactive.
COc1ccc(Cc2nnc(N/N=C/c3ccc(C)o3)[nH]c2=O)cc1 was read as PAD4 inh inactive, GSTO1 inh inactive, SIAE inh inactive, PRMT1 FP inh inactive and RBBP9 inh inactive.
CCN(CC)C1=NC=CC(c2ccccc2)=CC1C (stereo not drawn) was read as PAD4 inh inactive, GSTO1 inh inactive, SIAE inh 28.5, PRMT1 FP inh inactive, RBBP9 inh inactive and SIAE inh conf inactive.
Screening CCOC(=O)CC[C@H]1CC[C@]2(CCCN(C(=O)c3cccnc3)C2)O1 returned SIAE inh 30, PRMT1 FP inh inactive and SIAE inh conf inactive.
For OC1C2CN3CCN(C2)CC1(Cc1ccccc1)C3 (stereo not drawn) the results were PAD4 inh inactive, GSTO1 inh inactive, SIAE inh 20.9, PRMT1 FP inh inactive, RBBP9 inh inactive and SIAE inh conf inactive.
Screening O=C(CNc1cccc2ccccc12)N/N=C/c1ccc(OC(=O)/C=C/c2ccco2)cc1 returned SIAE inh inactive, PRMT1 FP inh inactive and RBBP9 inh inactive.
Screening COC(=O)C1=C(C)OC(N)=C(C#N)C1c1ccc(OC)c(OC)c1OC (stereo not drawn) returned PAD4 inh inactive, GSTO1 inh inactive, SIAE inh inactive, PRMT1 FP inh inactive and RBBP9 inh inactive.
For O=C(N/N=C/c1c(O)ccc2ccccc12)c1ccc(CO)nc1 the results were PAD4 inh inactive, GSTO1 inh inactive, SIAE inh 34.7, PRMT1 FP inh inactive and SIAE inh conf inactive.
COc1cc(O)c2c(c1)OC(C)(C)CC2=O was read as PAD4 inh inactive, GSTO1 inh inactive, SIAE inh inactive, PRMT1 FP inh inactive and RBBP9 inh inactive.
`C/C(=N\Nc1nc2ccccc2[nH]1)c1ccc2c(c1)OCCO2` gave PAD4 inh inactive, GSTO1 inh inactive, SIAE inh 19.8, PRMT1 FP inh inactive, RBBP9 inh inactive and SIAE inh conf inactive.
Screening Cc1ccc(C(=O)N/C(=C/c2ccco2)C(=O)NCc2ccco2)cc1 returned PAD4 inh inactive, GSTO1 inh inactive, SIAE inh inactive and PRMT1 FP inh inactive.
CCN(CC)Cc1cc(Nc2c3ccccc3nc3c4ccccc4n(C)c23)cc(CN(CC)CC)c1O was read as SIAE inh 17.5, PRMT1 FP inh 44.6 and SIAE inh conf inactive.
For CC1CN(S(=O)(=O)c2cccc(C(=O)N(Cc3nnc(-c4ccccc4Cl)o3)C3CC3)c2)CC(C)O1 (stereo not drawn) the results were PAD4 inh inactive, GSTO1 inh inactive, SIAE inh 17.4, PRMT1 FP inh inactive and SIAE inh conf inactive.
COc1ccccc1NCC(=O)N/N=C/c1c(O)ccc2ccccc12 was read as PAD4 inh inactive, GSTO1 inh inactive, SIAE inh 17.9, PRMT1 FP inh inactive and SIAE inh conf inactive.
Cc1cc(N/N=C/c2c(O)ccc3ccccc23)nc(-c2ccccc2O)n1 was read as PAD4 inh inactive, GSTO1 inh inactive, SIAE inh 20.6, PRMT1 FP inh inactive, RBBP9 inh inactive and SIAE inh conf inactive.
`O=C(N/N=C/c1ccc(O)c(O)c1)c1ccc(CSc2cccc3cccnc23)cc1` gave PAD4 inh inactive, GSTO1 inh inactive, SIAE inh 41.5, PRMT1 FP inh inactive, RBBP9 inh inactive and SIAE inh conf inactive.
`Cc1csc(SCC(=O)N(C)c2c(N)n(Cc3ccccc3)c(=O)[nH]c2=O)n1` gave PAD4 inh inactive, GSTO1 inh inactive, SIAE inh inactive, PRMT1 FP inh inactive and RBBP9 inh inactive.
CN(Cc1nccn1C)C(=O)c1cc(COc2cccc(C(F)(F)F)c2)on1 was read as PAD4 inh inactive, GSTO1 inh inactive, SIAE inh inactive and PRMT1 FP inh inactive.
Screening O=C(CNc1ccc2ccccc2c1)N/N=C/c1ccc(OC(=O)/C=C/c2ccco2)cc1 returned PAD4 inh inactive, GSTO1 inh inactive, SIAE inh 21.7, PRMT1 FP inh inactive, RBBP9 inh inactive and SIAE inh conf inactive.
COc1ccc(-c2cc(C(=O)O)sc2C)cc1 was read as PAD4 inh inactive, GSTO1 inh inactive, SIAE inh inactive, PRMT1 FP inh inactive and RBBP9 inh inactive.
`O=[N+]([O-])c1ccc(/C=N/Nc2ccnc3cc(Cl)ccc23)o1` gave PAD4 inh inactive, GSTO1 inh inactive, SIAE inh 20.2, PRMT1 FP inh inactive and SIAE inh conf inactive.
`O=C(NN=Cc1c(O)ccc2ccccc12)c1ccc2c(c1)OCO2` gave PAD4 inh inactive, SIAE inh inactive and PRMT1 FP inh inactive.
`CCCCC[C@@H](C)N1C[C@@H](COCc2ccccc2)Oc2cc(N3CC[C@H](O)C3)ccc2S1(=O)=O` gave SIAE inh inactive and PRMT1 FP inh inactive.
